Measured values gathered from unrelated publications.
Lines come from different studies, so protocols differ.
malE: malE (Escherichia coli, UniProt P0AEX9)
IAPP: Islet amyloid polypeptide (IAPP, Homo sapiens, UniProt P10997)
AMY2: Pancreatic alpha-amylase (AMY2, Sus scrofa, UniProt P00690)

SMILES	target	observed	action	technique	notes	measurement	result
C[C@H]1O[C@H](O[C@H]2[C@H](O)[C@@H](O)[C@@H](O[C@H]3[C@H](O)[C@@H](O)C(O)O[C@@H]3CO)O[C@@H]2CO)[C@H](O)[C@@H](O)[C@@H]1N[C@H]1C=C(CO)[C@@H](O)[C@H](O)[C@H]1O (stereo partly drawn)	malE	binding	–	ITC	–	Kd	0.36 µM
CC(=O)Nc1ccc(Nc2nc(-c3sc(N)nc3C)cs2)cc1	Lysyl oxidase homolog 2 (LOXL2, Homo sapiens, UniProt Q9Y4K0)	enzyme activity	inhibitor	fluorescence	with preincubation	IC50	0.95 µM
COc1ccc(-c2cc(=O)c3c(OC)c(OC)c(OC)c(OC)c3o2)cc1OC	IAPP	binding	–	ITC	–	Kd	2.79 µM
OC[C@@H](O)[C@@H](O[C@H]1O[C@H](CO)[C@@H](O[C@H]2O[C@H](CO)[C@@H](O[C@H]3O[C@H](CO)[C@@H](O)[C@H](O)[C@H]3O)[C@H](O)[C@H]2O)[C@H](O)[C@H]1O)[C@H](O)[C@@H](O)CO	malE	binding	–	ITC	–	Kd	4.44 µM
CC(C)(C)OC(=O)N1CCN(Cc2ccn(Cc3ccc(Cl)cc3)c(=O)c2O)CC1	Lysine-specific demethylase 4D (KDM4D, Homo sapiens, UniProt Q6B0I6)	enzyme activity	inhibitor	–	–	IC50	3.35 µM
Clc1ccccc1/C=N/N=C/c1ccccc1Cl	AMY2	enzyme activity	inhibitor	–	–	IC50	478 µM
CCCc1ccc(O)c(OC)c1	OR8H1 (Homo sapiens, UniProt Q8NGG4)	cAMP	agonist	luciferase	–	EC50	> 600 µM
COc1ccc(-c2cc(=O)c3c(OC)c(OC)c(OC)cc3o2)cc1OC	IAPP	binding	–	ITC	–	Kd	3.06 µM
FC(F)(F)c1ccc(/C=N/N=C/c2ccc(C(F)(F)F)cc2)cc1	AMY2	enzyme activity	inhibitor	–	–	IC50	270 µM
